# Measured values from ChEMBL document CHEMBL3616436, “Synthesis, cytotoxicity and antimicrobial activity of thiourea derivatives incorporating 3-(trifluoromethyl)phenyl moiety” (Eur J Med Chem, 2015).
# Calls of active or inactive are those of the source. The rule behind the calls is not given here.
# Tests used:
# [1] = system: Vesicular stomatitis virus; experiment: Antiviral activity against Vesicular stomatitis virus ATCC VR 1540 infected in African green monkey Vero 76 cells assessed as reduction of virus-plaque formation after 2 days by crystal violet staining; format: functional, organism-based; conditions: ATCC VR 1540, Vero, 48 h
# [2] = system: Staphylococcus aureus; experiment: Ratio of ciprofloxacin MIC to compound MIC for hospital methicillin-resistant Staphylococcus aureus 54/05 after 18 hrs by twofold serial microdilution method; format: functional
# How it was run: (§1)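 Ratio of MICs for ciprofloxacin and test agent, each from twofold serial broth microdilution in Mueller-Hinton broth following CLSI guidelines. DMSO stock was diluted in sterile water to 0.125–512 µg/mL, with a final inoculum of 10^5 CFU/mL.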
# [3] = system: Staphylococcus aureus; experiment: Ratio of ciprofloxacin MIC to compound MIC for hospital methicillin-resistant Staphylococcus aureus 81/05 after 18 hrs by twofold serial microdilution method; format: functional; how it was run: as §1
# [4] = system: Mammalian orthoreovirus 1; experiment: Antiviral activity against Reovirus type-1 ATCC VR-214 infected in BHK cells assessed as protection against virus-induced cytopathogenicity after 3 to 4 days by MTT assay; format: functional, cell-based; conditions: Mammalian orthoreovirus 1, ATCC VR-214, BHK
# How it was run: (§2)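 Cells seeded in 96-well plates (BHK 5x10^4, MDBK 3x10^4 cells/well), grown overnight to confluence, infected at m.o.i. 0.01 (BHK for Reo-1, MDBK for BVDV); serial compound dilutions in maintenance medium with 0.5% inactivated FBS added after 1 h; viability by MTT after 3–4 days at 37°C; EC50 for 50% protection by linear regression.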
# [5] = system: Staphylococcus aureus; experiment: Antimicrobial activity against Staphylococcus aureus NCTC 4163 at 400 ug after 18 hrs by disc-diffusion method; format: functional; conditions: NCTC 4163, 18 h, read-out: IZ
# How it was run: (§3)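 Disc diffusion on Mueller-Hinton II agar per CLSI; 9 mm paper discs loaded with 400 µg compound from DMSO solution, dried, placed on agar; growth inhibition zone diameter read after 18 h at 35°C.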
# [6] = system: Staphylococcus aureus; experiment: Antimicrobial activity against Staphylococcus aureus ATCC 6538 at 400 ug after 18 hrs by disc-diffusion method; format: functional; conditions: ATCC 6538, 18 h, read-out: IZ; how it was run: as §3
# [7] = system: Staphylococcus epidermidis; experiment: Ratio of ciprofloxacin MIC to compound MIC for hospital methicillin-resistant Staphylococcus epidermidis 23/04 after 18 hrs by twofold serial microdilution method; format: functional; how it was run: as §1
# [8] = system: Staphylococcus aureus; experiment: Antimicrobial activity against Staphylococcus aureus ATCC 29213 after 18 hrs by twofold serial microdilution method; format: functional; conditions: ATCC 29213, 18 h
# [9] = system: Staphylococcus aureus; experiment: Ratio of ciprofloxacin MIC to compound MIC for hospital methicillin-resistant Staphylococcus aureus 80/05 after 18 hrs by twofold serial microdilution method; format: functional; how it was run: as §1
# [10] = system: Staphylococcus aureus; experiment: Ratio of ciprofloxacin MIC to compound MIC for hospital methicillin-resistant Staphylococcus aureus 57/05 after 18 hrs by twofold serial microdilution method; format: functional; how it was run: as §1
# [11] = system: Staphylococcus epidermidis; experiment: Ratio of ciprofloxacin MIC to compound MIC for hospital methicillin-resistant Staphylococcus epidermidis 63/04 after 18 hrs by twofold serial microdilution method; format: functional; how it was run: as §1
# [12] = system: Staphylococcus aureus; experiment: Antimicrobial activity against hospital methicillin-resistant Staphylococcus aureus 522/11 after 18 hrs by twofold serial microdilution method; format: functional; conditions: 522/11, 18 h
# How it was run: (§4)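 Twofold serial microdilution in Mueller-Hinton broth. Compound stock was made in DMSO and diluted in sterile water. Tested range was 0.125–512 µg/mL. Final inoculum was 10^5 CFU/mL. Plates were incubated 18 h at 35 °C. MIC is the lowest concentration preventing visible growth.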
# [13] = system: Bacillus subtilis; experiment: Antimicrobial activity against Bacillus subtilis ATCC 6633 at 400 ug after 18 hrs by disc-diffusion method; format: functional; conditions: ATCC 6633, 18 h, read-out: IZ; how it was run: as §3
# [14] = system: Coxsackievirus B5; experiment: Antiviral activity against Human coxsackievirus B5 ATCC VR-29 infected in African green monkey Vero 76 cells assessed as reduction of virus-plaque formation after 3 days by crystal violet staining; format: functional, organism-based; conditions: Enterovirus B, ATCC VR-29, Vero, 72 h
# How it was run: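 Plaque reduction: Vero-76 at 2x10^5 cells/well grown to confluent monolayers, infected 2 h at 50–100 PFU/well; after removing unadsorbed virus, overlay of D-MEM, 1% inactivated FBS, 0.75% methylcellulose with or without serial compound dilutions; 3 days at 37°C, fixed and stained with crystal violet in 50% ethanol, plaques counted; EC50 by linear regression.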
# [15] = system: Staphylococcus aureus; experiment: Antimicrobial activity against hospital methicillin-resistant Staphylococcus aureus 57/05 after 18 hrs by twofold serial microdilution method; format: functional; conditions: 57/05, 18 h; how it was run: as §4
# [16] = system: Staphylococcus epidermidis; experiment: Ratio of ciprofloxacin MIC to compound MIC for hospital methicillin-resistant Staphylococcus epidermidis 62/04 after 18 hrs by twofold serial microdilution method; format: functional; how it was run: as §1
# [17] = system: Vaccinia virus; experiment: Antiviral activity against Human Vaccinia virus ATCC VR-1549 infected in African green monkey Vero 76 cells assessed as reduction of virus-plaque formation after 3 days by crystal violet staining; format: functional, organism-based; conditions: Orthopoxvirus vaccinia, ATCC VR-1549, Vero, 72 h
# [18] = system: Enterococcus faecalis; experiment: Antimicrobial activity against Enterococcus faecalis ATCC 29212 at 400 ug after 18 hrs by disc-diffusion method; format: functional; how it was run: as §3
# [19] = system: Yellow fever virus; experiment: Antiviral activity against Yellow fever virus 17D infected in BHK cells assessed as protection against virus-induced cytopathogenicity after 3 to 4 days by MTT assay; format: functional, cell-based
# [20] = Cytotoxicity against bovine MDBK cells assessed as cell viability after 48 to 96 hrs by MTT assay; format: cell-based, Bos taurus; conditions: cattle
# [21] = system: Proteus vulgaris; experiment: Antimicrobial activity against Proteus vulgaris NCTC 4635 at 400 ug after 18 hrs by disc-diffusion method; format: functional; how it was run: as §3
# [22] = system: Staphylococcus aureus; experiment: Antimicrobial activity against Staphylococcus aureus NCTC 4163 after 18 hrs by twofold serial microdilution method; format: functional; conditions: NCTC 4163, 18 h
# [23] = Antiviral activity against Bovine viral diarrhea virus 1-NADL ATCC VR-534 infected in MDBK cells assessed as protection against virus-induced cytopathogenicity after 3 to 4 days by MTT assay; format: functional, cell-based; conditions: Bovine viral diarrhea virus isolates and strains, ATCC VR-534, MDBK; how it was run: as §2
# [24] = system: Staphylococcus epidermidis; experiment: Antimicrobial activity against hospital methicillin-resistant Staphylococcus epidermidis 23/04 after 18 hrs by twofold serial microdilution method; format: functional; conditions: 23/04, 18 h; how it was run: as §4
# [25] = system: Staphylococcus aureus; experiment: Ratio of ciprofloxacin MIC to compound MIC for hospital methicillin-resistant Staphylococcus aureus 522/11 after 18 hrs by twofold serial microdilution method; format: functional; how it was run: as §1
# [26] = Cytotoxicity against human MT4 cells; format: cell-based
# [27] = system: Staphylococcus aureus; experiment: Antimicrobial activity against Staphylococcus aureus ATCC 6538 after 18 hrs by twofold serial microdilution method; format: functional; conditions: ATCC 6538, 18 h
# [28] = system: Staphylococcus aureus; experiment: Antimicrobial activity against Staphylococcus aureus ATCC 25923 after 18 hrs by twofold serial microdilution method; format: functional; conditions: ATCC 25923, 18 h
# [29] = system: Staphylococcus epidermidis; experiment: Ratio of ciprofloxacin MIC to compound MIC for hospital methicillin-resistant Staphylococcus epidermidis 24/04 after 18 hrs by twofold serial microdilution method; format: functional
# [30] = system: Staphylococcus epidermidis; experiment: Ratio of ciprofloxacin MIC to compound MIC for hospital methicillin-resistant Staphylococcus epidermidis 76/04 after 18 hrs by twofold serial microdilution method; format: functional; how it was run: as §1
# [31] = system: Staphylococcus epidermidis; experiment: Ratio of ciprofloxacin MIC to compound MIC for hospital methicillin-resistant Staphylococcus epidermidis […]/[…] after 18 hrs by twofold serial microdilution method; format: functional, 16/04
Structure (SMILES),EC50 [1],Ratio [2],Ratio [3],EC50 [4],zone of inhibition at 400 µg/disc [5],zone of inhibition at 400 µg/disc [6],Ratio [7],MIC [8],Ratio [9],Ratio [10],Ratio [11],MIC [12],zone of inhibition at 400 µg/disc [13],EC50 [14],MIC [15],Ratio [16],EC50 [17],EC50 [19],CC50 [20],MIC [22],also measured
FC(F)(F)c1cccc(NC(=S)NCCc2ccccc2)c1,> 46 µM,128,128,> 29 µM,15 mm,15 mm,128,8 µg/mL,128,128,128,16 µg/mL,16 mm,> 46 µM,8 µg/mL,128,> 46 µM,> 29 µM,48 µM,8 µg/mL,inhibition zone (IZ) [18]: inactive; inhibition zone (IZ) [21]: inactive; EC50 [23]: > 48 µM; MIC [24]: 8 µg/mL; Ratio [25]: 128; CC50 [26]: 8.8 µM; MIC [27]: 8 µg/mL; MIC [28]: 8 µg/mL; Ratio [29]: 128; Ratio [30]: 128; Ratio [31]: 128
Fc1ccc(NC(=S)Nc2cccc(C(F)(F)F)c2)cc1Cl,> 20 µM,128,128,> 10 µM,30 mm,30 mm,128,1 µg/mL,128,128,128,0.5 µg/mL,30 mm,> 20 µM,1 µg/mL,128,> 20 µM,> 10 µM,11 µM,1 µg/mL,"zone of inhibition at 400 µg/disc ([18]; ATCC 29212, 18 h, read-out: IZ): 20 mm; zone of inhibition at 400 µg/disc ([21]; NCTC 4635, 18 h, read-out: IZ): 14 mm; EC50 [23]: > 11 µM; MIC [24]: 1 µg/mL; Ratio [25]: 128; CC50 [26]: 8 µM; MIC [27]: 1 µg/mL; MIC [28]: 1 µg/mL; Ratio [29]: 128; Ratio [30]: 128; Ratio [31]: 128"
